Among the data in the array DNA melting data of Ke et al. (doi:10.1101/2024.01.08.574731) are folding enthalpy and Tm values, retold here.

Data set [1] is described as follows: folding enthalpy; higher = less favourable; fluorescence melt of hairpins on a sequencing array, two-state fit. The conditions noted are these: sodium 0.088 M. In outline:
(§1)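 Melting temperature and folding enthalpy were derived from bootstrapped two-state fits. The fitted temperatures were raised by 9.35 °C to agree with UV melts, and four replicates were combined by inverse variance. The underlying data were Cy3 fluorescence images of library hairpins, with annealed Cy3 and quencher oligos, on a sequenced MiSeq flow cell in 50 mM Na-HEPES pH 8.0, 25 mM NaCl, taken in 2.5 °C steps up to 60 °C, normalised to pre-quench Cy3 and to control constructs.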

The nature of data set [2]: melting temperature; fluorescence melt of hairpins on a sequencing array, two-state fit, raised by 9.35 °C to match UV melts. The following applies: sodium 0.088 M. In short, it runs like this: as §1

Regarding GGCAACGAAAGTTCGGCC ((((((....)))..))), in data set [1], the folding enthalpy is -25.2 kcal/mol. Further, the Tm in data set [2] came out at 44.4 °C.
The corresponding values for GGCAACGAAAGTTGCGCC ((((((....)))..))) are -7.94 kcal/mol and 59.2 °C.
As for GGCAACGGAAACATTGCC (((((.(....).))))), the folding enthalpy in data set [1] was -31.6 kcal/mol. Also, the Tm in data set [2] amounted to 45.1 °C.
For GGCAACGGAAACGTTGTC (.(((((....))))).) the same measures were -39.2 kcal/mol and 55.9 °C.
Consider GGCAACTCGAAAGAGGCC (((..(((....)))))), for which the folding enthalpy in data set [1] is -22.7 kcal/mol. In data set [2], the Tm was 48.8 °C.
Turning to GGCAAGGGAAACCCTGCC ((((.((....)).)))), the folding enthalpy in data set [1] was -38.6 kcal/mol. In addition, in data set [2], the Tm was 53.2 °C.
As to GGCAAGGGAAACTTTGCC (((((.(....).))))), in data set [1], the folding enthalpy is -37.7 kcal/mol. Besides, the Tm in data set [2] was 50.1 °C.
The corresponding values for GGCAAGTCGAAAGACGCC (((..(((....)))))) are -18.2 kcal/mol and 53.1 °C.
For GGCAATCCGAAAGGAGCC (((..(((....)))))) the same measures were -23.4 kcal/mol and 46.9 °C.
For GGCAATGAAAATTGCC ((((((....)))))) the same measures were -37.5 kcal/mol and 61.4 °C.
On to GGCAATGGAAACATCGCC (((.(((....))).))), for which the folding enthalpy in data set [1] was -34.7 kcal/mol. The Tm in data set [2] was determined as 45.5 °C.
Regarding GGCAATGGAAACATTGTC (.(((((....))))).), the folding enthalpy in data set [1] was -33.5 kcal/mol. For the same sequence, the Tm in data set [2] stood at 48.4 °C.
On to GGCAATTCGAAAGAAGCC (((..(((....)))))), for which the folding enthalpy in data set [1] was -24.7 kcal/mol. The Tm in data set [2] worked out at 37.8 °C.
The corresponding values for GGCACAACGAAAGTTGCC (((..(((....)))))) are -16.4 kcal/mol and 44.2 °C.
With GGCACACCGAAAGGTGCC (((..(((....)))))), the folding enthalpy in data set [1] was -14.3 kcal/mol. In data set [2], the Tm was 52.8 °C.
The corresponding values for GGCACAGGAAACTGCGCC (((.(((....))).))) are -50.8 kcal/mol and 55.8 °C.
As for GGCACATCGAAAGATGCC (((..(((....)))))), in data set [1], the folding enthalpy is -14.7 kcal/mol. Moreover, the Tm in data set [2] was 42.8 °C.
For the sequence GGCACCGAAAGGTCGGCC ((((((....)))..))), in data set [1], the folding enthalpy is -21.8 kcal/mol. Moreover, the Tm in data set [2] came out at 49.9 °C.
For GGCACCGAAAGGTCTGCC ((((((....)))..))), in data set [1], the folding enthalpy was -22.2 kcal/mol. Further, the Tm in data set [2] was 48.4 °C.
GGCACCGAAAGGTGTGCC ((((((....)))..))): the folding enthalpy in data set [1] is -16.3 kcal/mol. Further, the Tm in data set [2] stood at 55.4 °C.
GGCACCGAAAGGTTTGCC ((((((....)))..))): in data set [1], the folding enthalpy was -22.6 kcal/mol. Further, the Tm in data set [2] worked out at 50.6 °C.
Consider GGCACCGGAAACGATGCC ((((.((....)).)))), for which the folding enthalpy in data set [1] is -43.2 kcal/mol. Besides, the Tm in data set [2] amounted to 52.9 °C.
Regarding GGCACCGGAAACGGTACC ((.((((....)))).)), the folding enthalpy in data set [1] is -22.5 kcal/mol. Further, the Tm in data set [2] was determined as 50.7 °C.
For the sequence GGCACGCCGAAAGGCGCC (((..(((....)))))), the folding enthalpy in data set [1] was -6.45 kcal/mol. The Tm in data set [2] worked out at 40.3 °C.
Take GGCACGGGAAACCGTGTC (.(((((....))))).): in data set [1], the folding enthalpy was -34.6 kcal/mol. Further, in data set [2], the Tm is 59.2 °C.
Turning to GGCACTACGAAAGTAGCC (((..(((....)))))), the folding enthalpy in data set [1] is -11.9 kcal/mol. Moreover, the Tm in data set [2] is 39.3 °C.
In the case of GGCACTGCGAAAGCAGCC (((..(((....)))))), the folding enthalpy in data set [1] was -8.74 kcal/mol. Moreover, the Tm in data set [2] worked out at 35.9 °C.
For the sequence GGCACTGGAAACAGCACC ((..(((....)))..)), the folding enthalpy in data set [1] is -9.94 kcal/mol. Also, in data set [2], the Tm is 23.5 °C.
In the case of GGCACTGGAAACAGTGTC (.(((((....))))).), in data set [1], the folding enthalpy is -37.8 kcal/mol. The Tm in data set [2] was found to be 54.1 °C.
The corresponding values for GGCAGAGCGAAAGCTGCC (((..(((....)))))) are -28.6 kcal/mol and 61.9 °C.
With GGCAGCGAAAGCTAGGCC ((((((....)))..))), the folding enthalpy in data set [1] was -28.6 kcal/mol. The Tm in data set [2] is 55.3 °C.
The corresponding values for GGCAGCGAAAGCTGGGCC ((((((....)))..))) are -13.1 kcal/mol and 52 °C.
Turning to GGCAGCGAAAGCTGTGCC ((((((....)))..))), the folding enthalpy in data set [1] is -13.2 kcal/mol. In addition, the Tm in data set [2] is 51 °C.
For the sequence GGCAGCGGAAACACCGCC (((.(.(....).).))), the folding enthalpy in data set [1] is -11.1 kcal/mol. For the same sequence, the Tm in data set [2] stood at 34.9 °C.
Regarding GGCAGCGGAAACGCTACC ((.((((....)))).)), the folding enthalpy in data set [1] was -22.8 kcal/mol. For the same sequence, the Tm in data set [2] was 54 °C.
Turning to GGCAGGAAACTGCC (((((....))))), in data set [1], the folding enthalpy was -31.6 kcal/mol. The Tm in data set [2] stood at 65.6 °C.
